Laboratory results reported in paper PMC3035813 (The Journal of neuroscience : the official journal of the …, 2009).
No end group written: not given here.

Assays:
GnRH neurons = test: GnRH neuron firing, targeted extracellular recordings in brain slices; type: cell-based, mouse; conditions: 1 nM, 5 min, n=7
adult male rats = test: LH and testosterone in intact adult male rats after icv injection; type: in vivo, rat; conditions: 100 pmol kisspeptin-10 icv alone
Summary of the method: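 Intact adult male rats (280–310 g; 14 h light, 22°C) with lateral-ventricle cannulae (4 mm deep; 1 mm posterior, 1.2 mm lateral to bregma), tested 24–48 h after implantation. 5 μl icv injections at 60 min intervals; 100 pmol kisspeptin-10 given with the last. Controls received saline vehicle. Jugular blood was taken 60 min later (180 min). Serum testosterone was measured by commercial kit (sensitivity 0.1 ng/tube; intraassay CV 4.5%).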

kisspeptin-10 (YNWNSFGLRF; ends and bridges not checked; UniProt Q15726 112-121, looked up)
effect on GnRH neuron firing activity (GnRH neurons): markedly increased GnRH neuron firing activity
testosterone levels at 60-min (adult male rats): 2.17 ± 0.2
